Activity data for one molecule are collected here from ChEMBL document CHEMBL3272092, “Synthesis and antihypertensive activity of 5-thio-2-pyridinecarboxylic acid derivatives” (J Med Chem, 1978).

SMILES strings stand for the structures.

Data set [1] has as its system Rattus norvegicus. As to the kind of experiment: Antihypertensive activity in spontaneous hypertensive rat model assessed as decrease in blood pressure at 100 mg/kg, po administered for 2 to 4 days measured on day 2 to day 4. Format: functional. In outline: (§1)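 SHR, 4–6 per drug, were dosed daily by gavage for 2 or 4 consecutive days in 3% cornstarch, 5% PEG-400 and 1 drop Tween 80 per mL. After 1 h acclimation, systolic pressure was read by tail-cuff (inflated to 250 mmHg, then lowered; pulse reemergence), at least three readings, at 1, 2, 3 and 24 h post-dose. The peak fall is scored: +, <20 mm up to >80 mm.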

Data set [2] deals with Rattus norvegicus. As to the kind of experiment: Antihypertensive activity in spontaneous hypertensive rat model assessed as decrease in blood pressure at 200 mg/kg, po administered for 2 to 4 days measured on day 2 to day 4. Format: functional. The essentials: as §1
The test system of data set [3] is Rattus norvegicus. The experiment in a line: Toxicity in spontaneous hypertensive rat model assessed as bradycardia at 100 to 200 mg/kg, po administered for 2 to 4 days. The class given is organism-based. Set-up: route oral. The conditions noted are these: in vivo. In outline:
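Heart rate in SHR was counted from tail-cuff pressure pulses after 1 h acclimation. Rats (4–6 per drug) were gavaged daily for 2 or 4 days at 100 mg/kg (sometimes 200 mg/kg) in 3% cornstarch, 5% PEG-400 and 1 drop Tween 80 per mL. Recordings were at 1, 2, 3 and 24 h after each dose.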

Data set [4] relates to Canis familiaris. The experiment in a line: Antihypertensive activity in unanesthetized renal hypertensive Mongrel dog model assessed as change in mean blood pressure at 100 mg/kg, po qd measured on day 1. Format: functional, Canis lupus familiaris. In outline: (§2)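 Unanesthetized renal hypertensive dogs. Arterial pressure was recorded via a hypodermic needle and polyethylene tubing to a pressure transducer. Drug was given orally once daily as solid in a gelatin capsule. Pressure was determined 1.5, 3, 6 and 24 h after each dose, and the maximum change over each daily monitored session is reported.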

In data set [5] the test system is Canis familiaris. The experiment in a line: Antihypertensive activity in unanesthetized renal hypertensive Mongrel dog model assessed as change in mean blood pressure at 100 mg/kg, po qd measured on day 2. Format: functional, Canis lupus familiaris. In outline: as §2
In data set [6] the test system is Canis familiaris. The experiment in a line: Toxicity in unanesthetized renal hypertensive Mongrel dog model assessed as change in heart rate at 100 mg/kg, po qd measured on day 1. Format: organism-based, Canis lupus familiaris. Set-up: dose 100 mg/kg, route oral. To be noted: in vivo. In outline: (§3)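 Heart rate in unanesthetized renal hypertensive dogs was counted manually from the transducer-recorded arterial pressure trace. Oral dosing was once daily as solid in a gelatin capsule. Readings were at 1.5, 3, 6 and 24 h post-dose, and the maximum change per daily session is reported.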

The test system of data set [7] is Canis familiaris. As to the kind of experiment: Toxicity in unanesthetized renal hypertensive Mongrel dog model assessed as change in heart rate at 100 mg/kg, po qd measured on day 2. Set-up: dose 100 mg/kg, route oral. The class given is organism-based, Canis lupus familiaris. The conditions noted are these: in vivo. The essentials:
as §3

The subject of data set [8] is Squirrel monkey. As to the kind of experiment: Antihypertensive activity in normotensive squirrel monkey model assessed as decrease in systolic blood pressure at 100 mg/kg, po qd measured on day 2 by sphygmomanometry. Format: functional, Saimiri sciureus, Artery. In outline: (§4)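 Restrained squirrel monkeys of either sex with tails warmed by infrared lamp. Systolic pressure was measured indirectly with a tail-base occlusion cuff and pulse transducer. Doses were given daily by gavage as a suspension in 3% cornstarch, 5% PEG-400 and 1 drop Tween 80 per 10 mL. Readings were taken 1.5, 3, 5 and 24 h post-dose. Values are the peak change after each dose, analysed by paired t test.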

Data set [9] concerns Squirrel monkey. As to the kind of experiment: Antihypertensive activity in normotensive squirrel monkey model assessed as decrease in systolic blood pressure at 100 mg/kg, po qd measured on day 1 by sphygmomanometry. Format: functional, Saimiri sciureus, Artery. In outline: as §4
Data set [10] relates to Squirrel monkey. The experiment in a line: Antihypertensive activity in normotensive squirrel monkey model assessed as decrease in systolic blood pressure at 100 mg/kg, po qd measured on day 3 by sphygmomanometry. The class given is functional, Saimiri sciureus, Artery. The essentials: as §4
The test system of data set [11] is Squirrel monkey. The experiment in a line: Antihypertensive activity in normotensive squirrel monkey model assessed as decrease in systolic blood pressure at 100 mg/kg, po qd measured on day 4 by sphygmomanometry. The class given is functional, Saimiri sciureus, Artery. In outline:
as §4

The test system of data set [12] is Squirrel monkey. The experiment in a line: Toxicity in normotensive squirrel monkey model assessed as change in heart rate at 100 mg/kg, po qd measured on day 2. The class given is organism-based, Saimiri sciureus. Set-up: dose 100 mg/kg, route oral. To be noted: in vivo. In outline: (§5)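 Heart rate in restrained, tail-warmed squirrel monkeys was counted manually from the tail-cuff pressure record. Daily gavage used a suspension in 3% cornstarch, 5% PEG-400 and 1 drop Tween 80 per 10 mL. Monitoring was at 1.5, 3, 5 and 24 h after each dose, and the peak change per administration is reported. Paired t test.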

The test system of data set [13] is Squirrel monkey. The experiment in a line: Toxicity in normotensive squirrel monkey model assessed as change in heart rate at 100 mg/kg, po qd measured on day 1. Format: organism-based, Saimiri sciureus. Set-up: dose 100 mg/kg, route oral. The conditions noted are these: in vivo. In outline: as §5
In data set [14] the test system is Squirrel monkey. The experiment in a line: Toxicity in normotensive squirrel monkey model assessed as change in heart rate at 100 mg/kg, po qd measured on day 3. Format: organism-based, Saimiri sciureus. Set-up: dose 100 mg/kg, route oral. The conditions noted are these: in vivo. The essentials:
as §5

In data set [15] the test system is Squirrel monkey. As to the kind of experiment: Toxicity in normotensive squirrel monkey model assessed as change in heart rate at 100 mg/kg, po qd measured on day 4. Format: organism-based, Saimiri sciureus. Set-up: dose 100 mg/kg, route oral. The conditions noted are these: in vivo. The essentials: as §5
Data set [16] deals with Canis familiaris. The experiment in a line: Toxicity in unanesthetized renal hypertensive Mongrel dog model assessed as emesis at 100 mg/kg, po qd measured on day 1 to 4. Format: organism-based, Canis lupus familiaris. Set-up: dose 100 mg/kg, route oral. The conditions noted are these: in vivo.

For `O=C(O)c1ccc([S+]([O-])Cc2cccc(C(F)(F)F)c2)cn1` (stereo unspecified), the Activity in the data set on Rattus norvegicus [1] was over 40 mmHg; in the data set on Rattus norvegicus [2], over 60 mmHg; in the data set with Rattus norvegicus [3], “Toxic”; in the data set on Canis familiaris [4], -7 mmHg; with Canis familiaris [5] it was -10 mmHg; in the data set with Canis familiaris [6], 10 bpm. Further, the Activity with Canis familiaris [7] is 2 bpm; in the data set with Squirrel monkey [8], -29 mmHg; in the data set on Squirrel monkey [9] it was -30 mmHg; in the data set with Squirrel monkey [10] it was -19 mmHg; with Squirrel monkey [11], -19 mmHg; with Squirrel monkey [12] it was -83 bpm. For the same molecule, the Activity was -43 bpm in the data set with Squirrel monkey [13], -73 bpm with Squirrel monkey [14], -33 bpm with Squirrel monkey [15] and “Non-toxic” in the data set with Canis familiaris [16].
